A selection: hits, their analogues and other compounds. The true share with any hit is near 9.6%.
bCat nuc transl: alters nuclear translocation of beta-catenin in HeLa cells | immunofluorescence imaging | nuclear translocation activity, % at 5 µM | 190,000 compounds, 0.3% hits;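 active means nuclear translocation activity above 50% at 5 µM, with a well cell count of 50 or more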;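 further: per-cell ratio of nuclear to cytoplasmic median beta-catenin stain intensity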
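test system = HeLa cells, endogenous beta-catenin | dosing = single 5 µM dose plus 0.02–20 µM confirmation series | times = compound treatment 24 h, 37°C, 5% CO2 | technique = beta-catenin immunofluorescence imaging with DAPI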
APP transl inh: APP translation inhibition; SH-SY5Y APP 5'UTR-luciferase reporter, luminescence; inhibition, % at 2 µM; 190,000 compounds, 0.82% hits;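 active means inhibition above a set limit, derived from the sample mean plus 3 SD, cut at about 45% in these data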
Lmaj promast: reduces viability of Leishmania major promastigotes; resazurin fluorescence viability; inhibition, % at 10 µM; 200,000 compounds, 9% hits; AID 1063; in the data active means inhibition above about 50%;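 further: promastigotes grown with compound for 44 hours at 28 °C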
Ba/F3 V617F tox: lowers viability of Ba/F3 cells expressing EpoR and JAK2V617F | AID 1446 | ATP luminescence | inhibition, % at 5.6 µM | 220,000 compounds, 1.1% hits;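 active means inhibition above the campaign mean plus 3 SD over all tested compounds, cut at about 24% in these data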;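 further: cytokine-independent growth of Ba/F3 cells driven by EpoR plus mutant JAK2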
MT stabilizer: microtubule stabilizers in HeLa cells; HeLa tubulin immunostaining HCS, 24 h; share of cells brighter than vehicle mean+2SD; 200,000 compounds, 0.83% hits; AID 2205; % tubulin-high responders, % at 10 µM;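 active means plate Z-score above 3 for both tubulin-high and condensed-nucleus cell shares, with cell loss under 80%, at 10 µM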;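 further: anti alpha tubulin signal scored within the nucleus-defined area of each cell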
BaF3 parental: parental Ba/F3 viability inhibition as JAK2V617F counter-screen; CellTiter-Glo ATP luminescence; inhibition, % at 5.6 µM; 220,000 compounds, 1.1% hits;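 active means inhibition above a per-campaign cutoff, the mean inhibition of all tested compounds plus 3 SD, cut at about 27% in these data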
Each line names hits and unclear results; the compound was inactive in the other large screens.

NS(=O)(=O)c1ccc(N/N=C/c2cn(-c3ccccc3)nc2-c2cccs2)c([N+](=O)[O-])c1	none
OCCC1CN(Cc2cccc(-c3ccco3)c2)CCN1Cc1ccsc1 (centres undefined)	Lmaj promast 84.7
CN(C)c1ccc(-n2cccc2/C=C/[N+](=O)[O-])cc1	Lmaj promast 97
CC(C)[C@H](NC(N)=O)C(=O)Nc1cccc(S(=O)(=O)N2CCOCC2)c1	none
COc1ccc(C(c2nnnn2C(C)(C)C)N2CCN(c3nc4ccccc4s3)CC2)cc1 (centres undefined)	Lmaj promast 57
Nc1[nH]n(-c2ccccc2)c(=O)c1N=Nc1ccc2c(c1)OCCO2	none
Oc1ccc(C=Nc2ccc(N3CCOCC3)cc2)c(O)c1	none
CC(C)C(c1nnnn1C1CCCC1)N1CCc2ccccc21 (centres undefined)	none
Cc1cccc(CCN=c2c([N+](=O)[O-])nn(-c3ccccc3)n2O)c1	Lmaj promast 62
CCN(CC)CCn1c(=N)n(CC(O)COc2cccc(C)c2)c2ccccc21 (centres undefined)	Lmaj promast 100
COc1cccc(C=Nc2ccccc2C(=O)Nc2ccccc2)c1O	Lmaj promast 52 (no result: bCat nuc transl)
Cc1csc(C2=C(O)CN(CCc3ccccc3)C2=N)n1	Lmaj promast 98.5
COCCNCC(=O)N1CCCCCC1	none
COc1ccc(C(=O)Cn2c(C)nc([N+](=O)[O-])c2Br)cc1	none (no result: APP transl inh, Lmaj promast, MT stabilizer)
C#CCSc1nc2[nH]ncc2c(=O)[nH]1	Lmaj promast 53
CC1CCc2nc3sc4c(c3c(N)c2C1)CCCC4 (centres undefined)	Lmaj promast 92
COc1ccc(CC2(CO)CCN(CC3=CC[C@H]4C[C@@H]3C4(C)C)CC2)cc1	Lmaj promast 82
N#Cc1ccc(OCC(O)CS(=O)(=O)c2ccccc2)cc1 (centres undefined)	none
O=C(CCCCn1c(=O)c2ccccc2n(Cc2ccccc2F)c1=O)NC1CCN(Cc2ccccc2)CC1	Lmaj promast 72
Cc1ccc(C(=O)NN(C)c2nc3ccccc3nc2C(F)(F)F)cc1	MT stabilizer 40.9
CC1=C(Sc2ccccn2)C(=O)NC(C)(C)C1	none
Cc1ccc(S(=O)(=O)CCNC(=O)Cc2ccccc2)cc1	none
O=C(NNS(=O)(=O)c1ccccc1F)c1sccc1-n1cccc1	none
Cc1cc(C)c2c(CC(=O)O)coc2c1	none
O=Cc1cccn1Cc1ccccc1[N+](=O)[O-]	none (no result: bCat nuc transl)
CC1Cc2ccccc2N1C(=O)Cn1c(=O)oc2cc(S(=O)(=O)N3CCCCC3)ccc21 (centres undefined)	Lmaj promast 100 (no result: bCat nuc transl)
Cc1ccc([N+](=O)[O-])cc1-c1ccc(/C=N\n2nnnc2N)o1	Lmaj promast 51
Cc1ccc(N=Cc2c(C)[nH]n(-c3nc4ccccc4[nH]3)c2=O)cc1	Ba/F3 V617F tox 26, BaF3 parental 39
CC(C)(C)N(Cc1ccccc1)C(=O)CSc1nnc(CNc2ccc(F)cc2)o1	Lmaj promast 100
CN(C)c1ccc([C@@H]2[C@@H]([N+](=O)[O-])[C@H]3C=Cc4ccccc4N3[C@H]2C(=O)c2ccc(Cl)cc2)cc1	BaF3 parental 40
CCSC1=NC(C)(C)C=C(/C=C/c2ccc(Cl)cc2Cl)N1	Lmaj promast 100.1 (no result: bCat nuc transl)
CCOC(=O)c1c(NC(=S)Nc2ccccc2)sc2c1CCN(CC)C2	Lmaj promast 98
OC1(c2ccc(Cl)cc2)CN(c2ccccc2)C2=[N+]1CCS2 (centres undefined)	none
CCOC(=O)c1cnc2c(N=Nc3ccccc3)c(N)nn2c1N	Lmaj promast 68.0
Cc1ccc2c(c1)C(=O)C(=O)N2CC(=O)Nc1ccccc1NC(=O)c1ccccn1	none (no result: APP transl inh, Lmaj promast, MT stabilizer)
Cc1ccc2nc(N3CCN(c4ccccc4F)CC3)c(C=O)c(=O)n2c1	none
Cc1ccc(NC(=O)CNCCCN2CCOCC2)cc1S(=O)(=O)N1CCCCC1	none (no result: APP transl inh, Lmaj promast, MT stabilizer)
CCN=C1NN=C(c2cc(C)n(CCc3ccccc3)c2C)CS1	none (no result: bCat nuc transl)
CCC1CCCCN1CCCNC(=O)C1CCN(S(=O)(=O)N2CCCCC2)CC1 (centres undefined)	none
O=[N+]([O-])c1ccccc1OCCCN1CCOCC1	none
CC1=C(C(=O)OCc2ccccc2)C(c2ccsc2)C(C#N)=C(N)O1 (centres undefined)	none
Cc1ccc(C)c(-n2c3nc(=O)[nH]c(=O)c-3cc3cc([N+](=O)[O-])ccc32)c1	bCat nuc transl 92.6, APP transl inh 90.9, Lmaj promast 97.2, BaF3 parental 56.4
O=C(Cn1nnc(-c2cccs2)n1)Nc1ccccc1C(F)(F)F	none

From PubChem BioAssay
